Measurements: ChEMBL document CHEMBL1142489, “Tetrahydrolipstatin analogues as modulators of endocannabinoid 2-arachidonoylglycerol metabolism” (J Med Chem, 2008)

Tests used:
[1] = molecular target: T1, Diacylglycerol lipase-alpha (Homo sapiens, UniProt Q9Y4D2); test: Inhibition of human recombinant DAGL-alpha-mediated sn-1-[14C]oleoyl-2-arachidonoyl-glycerol hydrolysis to 2-AG overexpressed in african green monkey COS7 cell membrane by scintillation counting; format: cell membranes, COS-7
T1 sequence (Q9Y4D2 whole entry): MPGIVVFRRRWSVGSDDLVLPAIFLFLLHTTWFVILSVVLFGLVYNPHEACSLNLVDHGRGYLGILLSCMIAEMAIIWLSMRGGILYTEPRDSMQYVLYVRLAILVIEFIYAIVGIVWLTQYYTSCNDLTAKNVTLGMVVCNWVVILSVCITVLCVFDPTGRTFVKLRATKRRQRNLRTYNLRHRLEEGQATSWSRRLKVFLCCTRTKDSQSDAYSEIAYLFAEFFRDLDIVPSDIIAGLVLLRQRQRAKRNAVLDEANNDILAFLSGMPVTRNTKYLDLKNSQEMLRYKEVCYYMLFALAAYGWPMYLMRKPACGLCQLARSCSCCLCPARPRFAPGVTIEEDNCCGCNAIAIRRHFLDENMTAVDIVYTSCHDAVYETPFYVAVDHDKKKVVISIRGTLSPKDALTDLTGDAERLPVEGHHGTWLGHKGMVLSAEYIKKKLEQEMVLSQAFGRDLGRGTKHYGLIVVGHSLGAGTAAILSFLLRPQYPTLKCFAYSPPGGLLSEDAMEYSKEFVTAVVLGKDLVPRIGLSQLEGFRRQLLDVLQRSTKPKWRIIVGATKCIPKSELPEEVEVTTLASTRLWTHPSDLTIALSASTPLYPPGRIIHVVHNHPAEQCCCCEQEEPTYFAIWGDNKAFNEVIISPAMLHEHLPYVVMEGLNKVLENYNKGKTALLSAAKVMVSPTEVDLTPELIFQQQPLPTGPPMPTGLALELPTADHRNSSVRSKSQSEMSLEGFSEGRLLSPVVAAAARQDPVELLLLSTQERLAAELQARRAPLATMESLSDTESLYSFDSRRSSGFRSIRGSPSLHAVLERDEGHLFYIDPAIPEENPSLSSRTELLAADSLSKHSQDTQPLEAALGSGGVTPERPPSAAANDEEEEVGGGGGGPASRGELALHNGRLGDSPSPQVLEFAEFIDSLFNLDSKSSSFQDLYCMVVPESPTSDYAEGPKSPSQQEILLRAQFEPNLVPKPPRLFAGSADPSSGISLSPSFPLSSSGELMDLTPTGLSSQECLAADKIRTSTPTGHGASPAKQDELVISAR

[2] = Inhibition of MAGL-mediated [14C]2-arachidonoyl glycerol hydrolysis to [3H]arachidonic acid in african green monkey COS cell cytosolic fraction by scintillation counting; format: cell-based, Chlorocebus aethiops; conditions: in the assay text read “[3H]2-arachidonoyl glycerol” for “[14C]2-arachidonoyl glycerol”
How it was run: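 The 10000g cytosolic fraction of COS-7 cells, taken as the MAGL source, was incubated with 2-[3H]arachidonoylglycerol (1.0 mCi/mmol, 25 µM) in 50 mM Tris-HCl, pH 7.0, for 20 min at 37 °C. Products were separated by TLC. [3H]arachidonic acid was quantified by scintillation counting as the measure of activity.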

Cannabinoid receptor 1 = Cannabinoid receptor 1 (Homo sapiens, UniProt P21554); test: Displacement of [3H]CP-55940 from human recombinant CB1 receptor expressed in HEK293 cells by scintillation counting; format: cell-based
Cannabinoid receptor 2 = Cannabinoid receptor 2 (Homo sapiens, UniProt P34972); test: Displacement of [3H]CP-55940 from human recombinant CB2 receptor expressed in HEK293 cells by scintillation counting; format: cell-based
[3] = molecular target: T2, Fatty-acid amide hydrolase 1 (Rattus norvegicus, UniProt P97612); test: Inhibition of FAAH-mediated [14C]anandamide hydrolysis in rat brain membrane; format: cell membranes
T2 sequence (P97612 whole entry): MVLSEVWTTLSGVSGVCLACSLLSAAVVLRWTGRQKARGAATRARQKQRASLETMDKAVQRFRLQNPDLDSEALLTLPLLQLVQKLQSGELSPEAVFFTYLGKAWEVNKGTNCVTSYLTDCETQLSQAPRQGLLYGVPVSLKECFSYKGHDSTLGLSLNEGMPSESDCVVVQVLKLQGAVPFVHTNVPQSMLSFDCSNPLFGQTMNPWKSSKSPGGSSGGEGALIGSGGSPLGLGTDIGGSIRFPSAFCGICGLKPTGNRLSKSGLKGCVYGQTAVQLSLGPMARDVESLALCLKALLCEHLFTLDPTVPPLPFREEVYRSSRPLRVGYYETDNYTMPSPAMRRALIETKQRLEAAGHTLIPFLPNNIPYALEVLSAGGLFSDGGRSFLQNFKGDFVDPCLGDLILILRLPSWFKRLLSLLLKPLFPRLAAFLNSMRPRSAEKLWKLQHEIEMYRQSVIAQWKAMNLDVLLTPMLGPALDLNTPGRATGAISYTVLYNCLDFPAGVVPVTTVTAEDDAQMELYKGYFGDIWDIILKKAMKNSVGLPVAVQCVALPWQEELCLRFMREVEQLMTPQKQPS
How it was run: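 The mixture was extracted with 2 volumes of CHCl3/CH3OH 1/1. [14C]ethanolamine in the aqueous phase was measured by scintillation counting.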

[4] = Selectivity ratio of IC50 for human recombinant DAGLalpha over IC50 for african green monkey MAGL
Homo sapiens [5] = species: Homo sapiens; test: Selectivity ratio of IC50 for human recombinant DAGLalpha over Ki for human recombinant CB1 receptor
Homo sapiens [6] = species: Homo sapiens; test: Selectivity ratio of IC50 for human recombinant DAGLalpha over Ki for human recombinant CB2 receptor
[7] = Selectivity ratio of IC50 for human recombinant DAGLalpha over IC50 for rat brain membrane FAAH
[8] = Selectivity ratio of IC50 for african green monkey MAGL over IC50 for human recombinant DAGLalpha
[9] = Selectivity ratio of IC50 for african green monkey MAGL over Ki for human recombinant CB1 receptor
[10] = Selectivity ratio of IC50 for african green monkey MAGL over Ki for human recombinant CB2 receptor
[11] = Selectivity ratio of IC50 for african green monkey MAGL over IC50 for rat brain membrane FAAH
[12] = Enhancement of ionomycin-induced stimulation of 2-AG biosynthesis in mouse N18TG2 cells at 1.5 uM; format: functional
How it was run: (§1)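 Confluent mouse N18TG2 neuroblastoma cells attached to dishes were incubated for 20 min at 37 °C in medium containing 3 µM ionomycin, with vehicle or test compound. The reaction was stopped with ice-cold methanol and lipids were extracted three times with CHCl₃. Lyophilized lipids were assayed for 2-AG by isotope-dilution LC-MS. Values are % change in 2-AG levels versus vehicle (means ± SEM, N = 3).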

[13] = Inhibition of ionomycin-induced stimulation of 2-AG biosynthesis in mouse N18TG2 cells at 1 uM; format: functional; how it was run: as §1
[14] = Inhibition of ionomycin-induced stimulation of 2-AG biosynthesis in mouse N18TG2 cells at 0.3 uM; format: functional; how it was run: as §1

Chain of Cannabinoid receptor 1 (P21554 whole entry): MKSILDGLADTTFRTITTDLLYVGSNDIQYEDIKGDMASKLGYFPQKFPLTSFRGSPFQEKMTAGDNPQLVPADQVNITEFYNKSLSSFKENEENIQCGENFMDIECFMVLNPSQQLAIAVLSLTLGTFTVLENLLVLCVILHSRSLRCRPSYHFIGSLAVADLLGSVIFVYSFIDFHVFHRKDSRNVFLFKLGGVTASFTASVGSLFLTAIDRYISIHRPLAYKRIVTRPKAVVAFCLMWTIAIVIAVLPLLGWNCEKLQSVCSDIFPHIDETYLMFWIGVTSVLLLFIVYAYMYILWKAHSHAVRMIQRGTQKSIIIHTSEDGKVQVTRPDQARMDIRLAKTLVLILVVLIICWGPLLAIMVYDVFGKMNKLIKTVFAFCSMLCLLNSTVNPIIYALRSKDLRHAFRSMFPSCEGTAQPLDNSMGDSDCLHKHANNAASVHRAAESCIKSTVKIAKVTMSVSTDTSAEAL
Chain of Cannabinoid receptor 2 (P34972 whole entry): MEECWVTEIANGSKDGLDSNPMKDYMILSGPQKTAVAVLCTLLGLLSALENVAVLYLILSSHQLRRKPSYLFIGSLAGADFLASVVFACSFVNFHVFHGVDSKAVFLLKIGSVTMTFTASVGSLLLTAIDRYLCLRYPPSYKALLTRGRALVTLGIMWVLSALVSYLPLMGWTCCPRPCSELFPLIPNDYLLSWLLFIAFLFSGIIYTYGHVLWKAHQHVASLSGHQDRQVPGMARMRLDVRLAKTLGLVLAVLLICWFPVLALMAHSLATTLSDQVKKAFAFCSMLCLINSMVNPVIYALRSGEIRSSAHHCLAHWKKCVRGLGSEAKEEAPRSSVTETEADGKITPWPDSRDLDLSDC

IC50 [1] [µM] | IC50 [2] [µM] | Ki (Cannabinoid receptor 1) [µM] | Ki (Cannabinoid receptor 2) [µM] | IC50 [3] [µM] | Structure (SMILES) | other results
0.035 | > 10 | 5.7 | > 10 | > 50 | CCCCCCCCCCC[C@@H](C[C@@H]1OC(=O)[C@H]1CCCCCC)OC(=O)[C@@H](NC=O)C(C)C | Ratio IC50 [4]: 23; Ratio (Homo sapiens [5]): 23; Ratio (Homo sapiens [6]): 23; Ratio IC50 [7]: 23
0.43 | > 10 | 8.6 | > 10 | 6.6 | CCCCCCCCCCC[C@@H](C[C@@H]1OC(=O)[C@H]1CCCCCC)OC(=O)[C@@H](NC(C)=O)[C@@H](C)CC | Ratio IC50 [4]: 15; Ratio (Homo sapiens [5]): 15; Ratio (Homo sapiens [6]): 15; Ratio IC50 [7]: 15
0.1 | 3.5 | 2.6 | > 10 | > 50 | CCCCCCCCCCC[C@@H](C[C@@H]1OC(=O)[C@H]1CCCCCC)OC(=O)[C@@H]1CCC(=O)N1 | Ratio IC50 [4]: 15; Ratio (Homo sapiens [5]): 15; Ratio (Homo sapiens [6]): 15; Ratio IC50 [7]: 15
0.043 | 1 | 3.1 | > 10 | > 50 | CCCCCCCCCCC[C@@H](C[C@@H]1OC(=O)[C@H]1CCCCCC)OC(=O)[C@H](C)NC=O | Ratio IC50 [4]: 23; Ratio (Homo sapiens [5]): 23; Ratio (Homo sapiens [6]): 23; Ratio IC50 [7]: 23
 | > 10 |  |  |  | CCCCCCCCCCC[C@@H](C[C@@H]1OC(=O)[C@H]1CCCCCC)OC(=O)[C@@H](CC(C)C)NC=O | 
0.6 | 0.4 | 1.9 | 6.4 | > 50 | CCCCCCCCCCC[C@@H](C[C@@H]1OC(=O)[C@H]1CCCCCC)OC(=O)CCNC=O | 
> 25 | > 10 |  |  | > 50 | CCCCCCCCCCC[C@@H](C[C@@H]1OC(=O)[C@H]1CCCCCC)OC(=O)[C@@H](N)CC(C)C | 
> 25 | > 10 |  |  | 10.4 | CCCCCCCCCCC[C@@H](C[C@@H]1OC(=O)[C@H]1CCCCCC)OC(=O)CCC(C)C | 
0.46 | > 10 | 8.4 | > 10 | > 50 | CCCCCCCCCCC[C@@H](C[C@@H]1OC(=O)[C@H]1CCCCCC)OC(=O)[C@@H](NC(C)=O)C(C)C | Ratio IC50 [4]: 15; Ratio (Homo sapiens [5]): 15; Ratio (Homo sapiens [6]): 15; Ratio IC50 [7]: 15
0.8 | 1.7 | 2.3 | > 10 | > 50 | CCCCCCCCCCC[C@@H](C[C@@H]1OC(=O)[C@H]1CCCCCC)OC(=O)CNC(C)=O | 
1.1 | > 10 | 1.7 | 7.4 | 3.4 | CCCCCCCCCCC[C@@H](C[C@@H]1OC(=O)[C@H]1CCCCCC)OC(=O)[C@@H]1CCCN1C=O | 
25 | > 10 |  |  | > 50 | CCCCCCCCCCC[C@H](O)C[C@@H]1OC(=O)[C@H]1CCCCCC | 

The remaining lines, values behind:

Structure (SMILES) | IC50 [1] [µM] | IC50 [2] [µM] | Ki (Cannabinoid receptor 1) [µM] | Ki (Cannabinoid receptor 2) [µM] | IC50 [3] [µM] | other results
CCCCCCCCCCC[C@@H](C[C@@H]1OC(=O)[C@H]1CCCCCC)OC(=O)CNC=O | 2.8 | 0.41 | > 10 | > 10 | 3 | Ratio IC50 [8]: 7; Ratio [9]: 7; Ratio [10]: 7; Ratio IC50 [11]: 7; Activity [12]: 55%
CCCCCCCCCCC[C@@H](C[C@@H]1OC(=O)[C@H]1CCCCCC)OC(=O)[C@H](CC(C)C)NC(=O)OC(C)(C)C | > 25 | > 10 |  |  | > 50 | 
CCCCCCCCCCC[C@@H](C[C@@H]1OC(=O)[C@H]1CCCCCC)OC(=O)CNC(=O)OCc1ccccc1 | > 25 | > 10 |  |  | > 50 | 
CCCCCCCCCCC[C@@H](C[C@@H]1OC(=O)[C@H]1CCCCCC)OC(=O)[C@H](CC(C)C)NC=O [ORLISTAT] |  | > 10 | 2.5 | > 10 |  | inhibition at 1 µM [13]: 79.8%
CCCCCCCCCCC[C@@H](C[C@@H]1OC(=O)[C@H]1CCCCCC)OC(=O)[C@H](Cc1ccccc1)NC(=O)OCc1ccccc1 | > 25 | > 10 |  |  | > 50 | 
CCCCCCCCCCC[C@@H](C[C@@H]1OC(=O)[C@H]1CCCCCC)OC(=O)[C@@H](N)Cc1ccccc1 | 25 | > 10 |  |  | > 50 | 
CCCCCCCCCCC[C@@H](C[C@@H]1OC(=O)[C@H]1CCCCCC)OC(=O)[C@H](CC(C)C)NC(=O)OCc1ccccc1 | > 25 | > 10 |  |  | > 50 | 
CCCCCCCCCCC[C@@H](C[C@@H]1OC(=O)[C@H]1CCCCCC)OC(=O)[C@@H](CC(C)C)NC(=O)OCc1ccccc1 | > 25 | > 10 |  |  | > 50 | 
CCCCCCCCCCC[C@@H](C[C@@H]1OC(=O)[C@H]1CCCCCC)OC(=O)[C@@H](NC=O)[C@@H](C)CC | 0.016 | > 10 | 6 | > 10 | > 50 | Ratio IC50 [4]: 23; Ratio (Homo sapiens [5]): 23; Ratio (Homo sapiens [6]): 23; Ratio IC50 [7]: 23; inhibition at 0.3 µM [14]: 57.3%
CCCCCCCCCCC[C@@H](C[C@@H]1OC(=O)[C@H]1CCCCCC)OC(=O)[C@H](Cc1ccccc1)NC=O | 25 | > 10 |  |  | > 50 | 
